Reference: ChEMBL document CHEMBL1212854, “The structure-activity relationships of A-ring-substituted aromathecin topoisomerase I inhibitors strongly support a camptothecin-like binding mode” (2010)
Activity calls are given as the source filed them. No cut-off for these calls is given here.

Key:
[1] = test system: MCF7; test: Cytotoxicity against human MCF7 cells; assay type: functional
Summary of the method: (§1)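 NCI 60-cell-line screen (eight solid-tumour subpanels plus leukemia). A one-dose pass at 10−5 M came first. Selected compounds were then run at five concentrations from 10−8 to 10−4 M. GI50 is the concentration giving 50% growth inhibition.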

[2] = test system: DU-145; test: Cytotoxicity against human DU145 cells; assay type: functional; summary of the method: as §1
[3] = test system: OVCAR-3; test: Cytotoxicity against human OVCAR-3 cells; assay type: functional; summary of the method: as §1
[4] = test system: UACC-62; test: Cytotoxicity against human UACC62 cells; assay type: functional; summary of the method: as §1
[5] = test system: SF-539; test: Cytotoxicity against human SF539 cells; assay type: functional; summary of the method: as §1
[6] = test system: HOP-62; test: Cytotoxicity against human HOP62 cells; assay type: functional; summary of the method: as §1
[7] = molecular target: T1, DNA topoisomerase 1 (Homo sapiens) (UniProt P11387); test: Inhibition of human recombinant Top1-mediated DNA cleavage at 0.1 to 100 uM after 20 mins relative to camptothecin; set-up: scale not given: the % may be the effect or the level left
T1 sequence (whole entry): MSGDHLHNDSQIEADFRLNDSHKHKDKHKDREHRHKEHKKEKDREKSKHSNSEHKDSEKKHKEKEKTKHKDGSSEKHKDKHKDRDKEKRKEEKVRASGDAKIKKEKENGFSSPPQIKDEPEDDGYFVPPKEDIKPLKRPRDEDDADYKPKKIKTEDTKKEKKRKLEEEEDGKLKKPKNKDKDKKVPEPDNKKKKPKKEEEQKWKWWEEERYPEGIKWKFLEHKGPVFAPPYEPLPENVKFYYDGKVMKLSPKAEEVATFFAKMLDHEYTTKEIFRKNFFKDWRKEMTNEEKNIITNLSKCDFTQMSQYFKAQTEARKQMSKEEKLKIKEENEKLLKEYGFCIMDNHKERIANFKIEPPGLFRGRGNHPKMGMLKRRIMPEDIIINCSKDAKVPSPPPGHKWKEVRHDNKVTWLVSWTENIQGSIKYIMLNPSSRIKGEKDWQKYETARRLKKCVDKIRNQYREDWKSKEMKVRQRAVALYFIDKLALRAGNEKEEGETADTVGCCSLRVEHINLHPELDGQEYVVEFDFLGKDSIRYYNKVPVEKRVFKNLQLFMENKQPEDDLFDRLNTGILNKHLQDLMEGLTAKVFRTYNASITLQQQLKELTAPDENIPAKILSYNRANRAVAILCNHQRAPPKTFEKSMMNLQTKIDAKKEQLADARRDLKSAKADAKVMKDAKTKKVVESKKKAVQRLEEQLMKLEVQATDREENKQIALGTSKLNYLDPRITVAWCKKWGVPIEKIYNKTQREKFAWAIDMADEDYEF
Summary of the method: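 Human recombinant Top1 purified from baculovirus. Substrate is a 117-bp oligonucleotide, about 2 nM, 3′-end labelled with 32P-dGTP by Klenow fill-in. Stopped with 0.5% SDS, run on 20% denaturing PAGE and phosphorimaged. Cleavage graded 0 to +++ against 1 μM camptothecin.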

[8] = test system: HCT-116; test: Cytotoxicity against human HCT116 cells; assay type: functional; summary of the method: as §1
[9] = test system: SN12C; test: Cytotoxicity against human SN12C cells; assay type: functional; summary of the method: as §1

Activity [7]	Compound	GI50 [1] [nM]	GI50 [2] [nM]	GI50 [3] [nM]	GI50 [4] [nM]	GI50 [5] [nM]	GI50 [6] [nM]	GI50 [8] [nM]	GI50 [9] [nM]
20%	O=c1c2ccccc2cc2n1Cc1c-2nc2ccc(Cl)cc2c1CN1CC[C@H](O)C1	370	1660	1860	740	1260	1050	1100	–
inactive	COc1cc2nc3c(c(CN4CCN(C)CC4)c2cc1OC)Cn1c-3cc2ccccc2c1=O	–	–	–	–	–	–	–	–
20%	CN1CCN(Cc2c3c(nc4ccc(Cl)cc24)-c2cc4ccccc4c(=O)n2C3)CC1	3310	2750	1510	1410	1580	2290	150	1780
75%	NCCCc1c2c(nc3cc4c(cc13)OCCO4)-c1cc3ccccc3c(=O)n1C2	1050	1820	1950	1620	1860	2140	1950	1860
Active	COc1cc2c3c(n(CCCn4ccnc4)c(=O)c2cc1OC)-c1cc2c(cc1C3=O)OCO2 [INDIMITECAN]	10	< 10	85	< 10	37	< 10	< 10	< 10
20%	Cc1cc2c(CN)c3c(nc2cc1F)-c1cc2ccccc2c(=O)n1C3	–	–	–	–	–	–	–	–
20%	O=c1c2ccccc2cc2n1Cc1c-2nc2cccc(Cl)c2c1CN1CC[C@H](O)C1	370	3980	2630	3090	1950	1660	1550	3710
inactive	COc1cc2nc3c(c(CCl)c2cc1OC)Cn1c-3cc2ccccc2c1=O	–	–	–	–	–	–	–	–
75%	O=c1c2ccccc2cc2n1Cc1c-2nc2cc3c(cc2c1CN1CCOCC1)OCCO3	300	930	1700	990	810	3800	1330	2570
inactive	O=c1c2ccccc2cc2n1Cc1c-2nc2cc3c(cc2c1CCCCl)OCCO3	–	–	–	–	–	–	–	–
20%	CN1CCN(Cc2c3c(nc4cc(Cl)ccc24)-c2cc4ccccc4c(=O)n2C3)CC1	10900	23400	15100	17000	15100	18100	13500	19000
20%	O=c1c2ccccc2cc2n1Cc1c-2nc2ccc(Cl)cc2c1Cn1ccnc1	190	480	690	310	390	460	400	1540
50%	O=c1c2ccccc2cc2n1Cc1c-2nc2cc3c(cc2c1CN1CC[C@H](O)C1)OCCO3	270	1020	1840	460	490	1010	820	940
75%	O=c1c2ccccc2cc2n1Cc1c-2nc2cc3c(cc2c1Cn1ccnc1)OCCO3	300	> 100000	18600	21400	4370	19500	> 100000	81300
75%	CN(C)Cc1c2c(nc3cc4c(cc13)OCCO4)-c1cc3ccccc3c(=O)n1C2	300	2190	2190	1660	2690	3310	1170	2510
50%	O=c1c2ccccc2cc2n1Cc1c-2nc2cc3c(cc2c1CN1CC[C@H](O)C1)OCO3	70	–	> 100000	350	600	480	850	790
